Compound activity deposited in PubChem BioAssay by Broad Institute.
In the library only some 3.6% were active in any assay of this set; here they are far more common.
SKKanGAS inh = blocks kanamycin growth of S. pyogenes SKKanGAS strain | BacTiter-Glo, 6 h | inhibition, % at 7.5 µM | 1.3% of 300,000 active | AID 1662;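 active = mean replicate score, as percent of positive control median, at least 50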;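 also: strain carries kanamycin resistance gene driven by streptokinase promoter and grows in 40 µg/ml kanamycin; loss of luminescence reflects streptokinase promoter inhibition or plain growth inhibition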
PfHsp90 yeast 2 = growth inhibition of yeast expressing Plasmodium Hsp90; S. cerevisiae expressing PfHsp90, BacTiter-Glo ATP, 48 h; yeast lacking PDR1 and PDR3 efflux regulators; inhibition, % at 9.4 µM; 0.32% of 310,000 active;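 active = every replicate shows inhibition above about 80%, whatever the replicate mean, limit read from the data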
Beta cell apopt = beta cell apoptosis inhibition | INS-1E cytokine-induced death, ATP luminescence, 48 h; percent of positive-control rescue, neutral wells zero | protection from apoptosis, % (test concentration not listed) | 0.8% of 300,000 active;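 active = Every replicate reaches about 75%, or at least half do and their mean reaches it too, limit read from the data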;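 also: higher means more ATP so stronger rescue from cytokine killing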
HIF act = HIF pathway transcriptional activation; 0.32% of 300,000 active; activation, % at 7.5 µM (by protocol); AID 1910; U2OS HRE-luciferase reporter, luminescence; normalized: DMSO 0%, desferrioxamine 100%;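 active = mean activation of at least 10% of the iron chelator positive control signal, with at least half of replicates also reaching 10%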
CSC inhib = cancer stem cell inhibition. cancer stem cell-like cells viability, luminescence. inhibition, % at 7.5 µM. 1.1% of 300,000 active. AID 2717; in the data active = inhibition above about 75%; tested in HMLE shEcad cells
T cruzi repl = blocks replication of Trypanosoma cruzi; inhibition, % (test concentration not listed); AID 1885; 1.4% of 300,000 active; T. cruzi beta-gal in NIH3T3, luminescence, 90 h;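 active = mean inhibition across valid replicates above about 55%, limit read from the data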;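 also: signal also drops with host cell toxicity which is not excluded here; higher percent means less beta-gal luminescence so fewer parasites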
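System – NIH/3T3 host cells with β-galactosidase reporter T. cruzi · Doses – single 50 nL compound addition per well in DMSO · Reagent – 5000 T. cruzi trypomastigotes/well · Medium – Low-serum DMEM with 2% FBS · Timing – ≥90 h infection period, 3 h prior cell attachment · Evaluation – parasite load inhibition, % · Technique – GalScreen luminescence, 60 min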
Each line names hits and unclear results; the compound was inactive in the other large screens.

C=C1N(C)c2cc([N+](=O)[O-])c(N)cc2C1(C)C	T cruzi repl 67.8
CC(NC(=O)COc1ncnc2cc([N+](=O)[O-])ccc12)c1ccccc1 (centres undefined)	none
O=C(NNc1nc2c(F)cccc2s1)c1cc(=O)c2ccccc2o1	none
O=c1cc(C(F)(F)F)[nH]c2c(OC(F)(F)F)cccc12	CSC inhib 79.0
Cc1nc(N2CCN(Cc3ccccc3)CC2)nc2c1CCC2	none
CCN1C(=O)N(c2cccc3ccccc23)C(C)=CC1(C)C	none
CN(C)C(=O)c1cc(C(=O)c2c(F)cccc2F)c[nH]1	none (no result: Beta cell apopt, CSC inhib)
Cc1cc([N+](=O)[O-])ccc1P(=O)(O)c1ccc([N+](=O)[O-])cc1C	none (no result: SKKanGAS inh, Beta cell apopt, HIF act, CSC inhib, T cruzi repl)
O=C(NNC(=O)c1ccccc1Br)c1ccc(Cl)cc1	HIF act 12.2
COC(=O)c1ccc2c(c1O)C(=O)c1ccccc1C2=O	SKKanGAS inh 70, CSC inhib 96
Clc1ccc(-n2cnc3c(Cl)ncnc32)cc1Cl	none (no result: SKKanGAS inh, Beta cell apopt, HIF act, CSC inhib, T cruzi repl)
Cc1c(CCC(=O)O)c(=O)oc2cc3occ(-c4ccc(Br)cc4)c3cc12	SKKanGAS inh 77
O=C1C(=O)c2c(C(=O)c3ccccc3)coc2-c2ccccc21	Beta cell apopt 101.4, T cruzi repl 58.0
C=CCNC(=S)N1N=C(c2ccco2)CC1c1ccco1 (centres undefined)	none (no result: SKKanGAS inh, Beta cell apopt, HIF act, CSC inhib, T cruzi repl)
Cc1cc(NC(=O)/C=C/c2ccccc2Cl)n(-c2nc3ccccc3[nH]2)n1	SKKanGAS inh 81
Cc1ccc(-c2c[n+](CC(=O)c3ccc(Br)cc3)c3n2CCCCC3)cc1	T cruzi repl 73.6
Cc1ccnc(NC(=O)c2ccc(S(=O)(=O)N3CCCCCC3)cc2)c1	none
COc1ccc(OC)c(C(=O)NC(CC(N)=O)c2ccc(NC(C)C)c([N+](=O)[O-])c2)c1 (centres undefined)	none
C[C@H](CO)N1C[C@H](C)[C@@H](CN(C)C(=O)Nc2ccc3c(c2)OCO3)Oc2c(NC(=O)c3ccncc3)cccc2C1=O	none (no result: SKKanGAS inh, HIF act, T cruzi repl)
Cc1ccc(N2C(=O)C3C4C=CC(CNC(=S)Nc5ccc(Cl)cc5)(O4)C3C2=O)cc1 (centres undefined)	PfHsp90 yeast 2 105
COc1ccc2c(C)nc(Nc3nc(C)c(C)c(=O)[nH]3)nc2c1	CSC inhib 106
O=C(COc1ccccc1)NC1CCN(Cc2ccccc2)CC1	none (no result: PfHsp90 yeast 2)
COc1cccc(NC(=S)N(CCCN2CCOCC2)Cc2cn(C)c3ccccc23)c1	HIF act 351
COc1ccc(C(=O)C2CCCN(Cc3c(C)[nH]c4ccccc34)C2)c(OC)c1 (centres undefined)	T cruzi repl 62.2 (no result: PfHsp90 yeast 2)
COc1ccc(-c2nnc(Nc3nc4c(OC)cccc4s3)o2)c(OC)c1	none (no result: Beta cell apopt, CSC inhib)
COc1ccc(NS(=O)(=O)c2ccc(OC)c(NC(=O)CNC(=O)c3ccc(OC)cc3)c2)cc1	none (no result: SKKanGAS inh, HIF act, CSC inhib, T cruzi repl)
Cc1cccc(C)c1NS(=O)(=O)c1ccc(NC(=O)c2ccc(Cl)c([N+](=O)[O-])c2)cc1	CSC inhib 103.1 (no result: PfHsp90 yeast 2)
CC(=O)NC(c1ccc(C)cc1)c1cc([N+](=O)[O-])c2cccnc2c1O (centres undefined)	SKKanGAS inh inconclusive, CSC inhib 103.7, T cruzi repl 55.0
CSc1ccccc1C(=O)OCC(=O)Nc1ccc(N2CCOCC2)cc1	none (no result: SKKanGAS inh, HIF act, T cruzi repl)
O=C(Nc1cccc([N+](=O)[O-])c1)C12CC3CC(C1)CC(n1cnc([N+](=O)[O-])n1)(C3)C2	T cruzi repl 64.3
Cc1ccc(CN(C(=O)c2csnn2)C(C(=O)NC2CCCC2)c2cccnc2)cc1 (centres undefined)	none
C/C(=N\NC(=O)c1nnn(-c2nonc2N)c1-c1ccccc1)c1ccccc1O	Beta cell apopt 89.7, HIF act 32.6, T cruzi repl 60.9 (no result: CSC inhib)
CC(Oc1ccc(Cl)cc1Cl)C(=O)NC(=S)N1CCc2ccccc21 (centres undefined)	SKKanGAS inh 104.4
CCN(CC)CCCNC(=O)c1oc2ccc(S(=O)(=O)N3CC(C)CC(C)C3)cc2c1C (centres undefined)	T cruzi repl 56.4
O=C(Nc1cc(Cl)ccc1-n1cncn1)c1ccc([N+](=O)[O-])s1	PfHsp90 yeast 2 114.4, Beta cell apopt 102.0, T cruzi repl 68.9
Nn1c(-c2cccc(O)c2)nnc1-c1cccc(O)c1	none (no result: SKKanGAS inh, Beta cell apopt, HIF act, CSC inhib, T cruzi repl)
